Laboratory results taken from ChEMBL document CHEMBL3414501, “New platelet aggregation inhibitors based on pyridazinone moiety” (Eur J Med Chem, 2015).
The source made the active and inactive calls. No cut-off for these calls is given here.

How the values were obtained:
Type in all cases: functional, cell-based
[1] = Antiplatelet activity in human platelet assessed as inhibition of collagen-induced platelet aggregation incubated for 5 mins prior to collagen challenge measured over 5 mins by turbidimetric method
Summary of the method: (§1)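 Washed human platelets from buffy coat, resuspended in Tyrode-HEPES pH 7.4 with 2 mM CaCl2. Compound in DMSO preincubated with platelets, then collagen (2-4 μg/mL), CRP, thrombin, U-46619 or ionomycin added. Light transmission followed over 5 min in a dual-channel aggregometer (Born turbidimetry); aggregation taken as maximal transmission change. Non-collagen agonists tested at 20 μM compound; at least four experiments in duplicate.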

Platelet [2] = assay: Antiplatelet activity in human platelet assessed as inhibition of ionomycin-induced platelet aggregation at 20 uM incubated for 5 mins prior to U-46619 challenge measured over 5 mins by […]; conditions: in the assay text read “ionomycin challenge” for “U-46619 challenge”; summary of the method: as §1
Platelet [3] = assay: Antiplatelet activity in human platelet assessed as inhibition of U-46619-induced platelet aggregation at 20 uM incubated for 5 mins prior to U-46619 challenge measured over 5 mins by […]; summary of the method: as §1
Platelet [4] = assay: Antiplatelet activity in human platelet assessed as inhibition of CRP-XL-induced phosphotyrosine level incubated for 5 mins prior to CRP-XL challenge measured after 5 mins by immunodot blot analysis
Summary of the method: (§2)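 Washed platelets from donor buffy coat in modified Tyrode-HEPES (pH 7.4, 2 mM Ca2+), pre-incubated 5 min with DMSO or compound. Flow cytometry: CRP-XL stimulation with FITC-PAC-1 for 15 min at room temperature, 10,000 events, PAC-1 mean fluorescence and % positive platelets. Phosphotyrosine: CRP-XL 5 μg/mL, SDS/EDTA (2%/1 mM final) lysates, immunodot blot with 4G10, HRP secondary, chemiluminescence.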

Platelet [5] = assay: Antiplatelet activity in human platelet assessed as inhibition of thrombin-induced platelet aggregation at 20 uM incubated for 5 mins prior to thrombin challenge measured over 5 mins by […]; summary of the method: as §1
Platelet [6] = assay: Antiplatelet activity in human platelet assessed as inhibition of CRP-XL-induced activated Gp2b/3a expression incubated for 5 mins prior to CRP-XL challenge measured after 15 mins by flow cytometry; summary of the method: as §2
Platelet [7] = assay: Antiplatelet activity in human platelet assessed as inhibition of CRP-XL-induced platelet aggregation at 20 uM incubated for 5 mins prior to CRP-XL challenge measured over 5 mins by […]; summary of the method: as §1

SMILES | IC50 [1] | also measured
CC(C)(C)[Si](OCc1ccnn(Cc2ccccc2)c1=O)(c1ccccc1)c1ccccc1 | 1.31 µM | 
CC(C)(C)[Si](OCc1cnn(Cc2ccccc2)c(=O)c1)(c1ccccc1)c1ccccc1 | 0.55 µM | inhibition (Platelet [2]): inactive; inhibition (Platelet [3]): inactive; inhibition (Platelet [4]): Dose-dependent effect; inhibition (Platelet [5]): inactive; inhibition (Platelet [6]): Active; inhibition (Platelet [7]): Active
O=c1cc(CO)cnn1Cc1ccccc1 | > 100 µM | 
O=c1cc(COCc2ccccc2)cnn1Cc1ccccc1 | 3.75 µM | 
O=c1cc2c(n[nH]1)CCCO2 | > 100 µM | 
O=C1CC2OCCCC2=NN1 (configuration not stated) | > 100 µM | 
O=C1CC2OCCC2=NN1 (configuration not stated) | 70.6 µM | 

Now from value to compound, other results behind:

IC50 [1] | SMILES | also measured
17.5 µM | O=c1c(COCc2ccccc2)ccnn1Cc1ccccc1 | 
> 100 µM | O=c1cc(CBr)cnn1Cc1ccccc1 | 
> 100 µM | O=c1c(CBr)ccnn1Cc1ccccc1 | 
> 100 µM | O=c1c(CO)ccnn1Cc1ccccc1 | 
